Test results reported in ChEMBL document CHEMBL3865819, “Myrsinane, Premyrsinane, and Cyclomyrsinane Diterpenes from Euphorbia falcata as Potassium Ion Channel Inhibitors with Selective G Protein-Activated Inwardly Rectifying Ion Channel (GIRK) Blocking Effects” (J Nat Prod, 2016).

Tests used:
Assay type in all cases: cell-based
[1] = biological target: T1, Kir3.1/Kir3.4 (Homo sapiens) (UniProt P48549+P48544); assay: Inhibition of GTPgammaS-induced activation of GIRK1/4 (unknown origin) expressed in HEK293 cells assessed as decrease in channel current at 1 uM after 2 mins at -40 mV holding potential by automated patch-clamp electrophysiology assay
Summary of the method: (§1)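 Whole-cell automated planar patch clamp on HEK-293 cells stably expressing GIRK1/4 (Kir3.1/3.4). Internal solution carries 0.9 mM GTPγS to activate channels; bath switched from 4 mM K+ to high-K+ (25 mM KCl) external, pH 7.4. Step to 60 mV, ramp to −140 mV, 100 ms at −140 mV, ~0.1 Hz; inward current read at −140 mV. After 3 min control, 1 then 10 μM for ~2 min each; K+-free solution baseline; two to three cells.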

[2] = biological target: T1, Kir3.1/Kir3.4 (Homo sapiens); assay: Inhibition of GTPgammaS-induced activation of GIRK1/4 (unknown origin) expressed in HEK293 cells assessed as decrease in channel current at 10 uM after 2 mins at -40 mV holding potential by automated patch-clamp electrophysiology assay; summary of the method: as §1
hERG (KCNH2) [3] = biological target: T2, hERG (KCNH2) (Homo sapiens, UniProt Q12809); assay: Inhibition of human ERG expressed in HEK293 cells assessed as decrease in channel current at 3 uM after 3 mins at -80 mV holding potential by automated patch-clamp electrophysiology assay; details: HEK293 cells that express hERG
T2 sequence (Q12809 whole entry): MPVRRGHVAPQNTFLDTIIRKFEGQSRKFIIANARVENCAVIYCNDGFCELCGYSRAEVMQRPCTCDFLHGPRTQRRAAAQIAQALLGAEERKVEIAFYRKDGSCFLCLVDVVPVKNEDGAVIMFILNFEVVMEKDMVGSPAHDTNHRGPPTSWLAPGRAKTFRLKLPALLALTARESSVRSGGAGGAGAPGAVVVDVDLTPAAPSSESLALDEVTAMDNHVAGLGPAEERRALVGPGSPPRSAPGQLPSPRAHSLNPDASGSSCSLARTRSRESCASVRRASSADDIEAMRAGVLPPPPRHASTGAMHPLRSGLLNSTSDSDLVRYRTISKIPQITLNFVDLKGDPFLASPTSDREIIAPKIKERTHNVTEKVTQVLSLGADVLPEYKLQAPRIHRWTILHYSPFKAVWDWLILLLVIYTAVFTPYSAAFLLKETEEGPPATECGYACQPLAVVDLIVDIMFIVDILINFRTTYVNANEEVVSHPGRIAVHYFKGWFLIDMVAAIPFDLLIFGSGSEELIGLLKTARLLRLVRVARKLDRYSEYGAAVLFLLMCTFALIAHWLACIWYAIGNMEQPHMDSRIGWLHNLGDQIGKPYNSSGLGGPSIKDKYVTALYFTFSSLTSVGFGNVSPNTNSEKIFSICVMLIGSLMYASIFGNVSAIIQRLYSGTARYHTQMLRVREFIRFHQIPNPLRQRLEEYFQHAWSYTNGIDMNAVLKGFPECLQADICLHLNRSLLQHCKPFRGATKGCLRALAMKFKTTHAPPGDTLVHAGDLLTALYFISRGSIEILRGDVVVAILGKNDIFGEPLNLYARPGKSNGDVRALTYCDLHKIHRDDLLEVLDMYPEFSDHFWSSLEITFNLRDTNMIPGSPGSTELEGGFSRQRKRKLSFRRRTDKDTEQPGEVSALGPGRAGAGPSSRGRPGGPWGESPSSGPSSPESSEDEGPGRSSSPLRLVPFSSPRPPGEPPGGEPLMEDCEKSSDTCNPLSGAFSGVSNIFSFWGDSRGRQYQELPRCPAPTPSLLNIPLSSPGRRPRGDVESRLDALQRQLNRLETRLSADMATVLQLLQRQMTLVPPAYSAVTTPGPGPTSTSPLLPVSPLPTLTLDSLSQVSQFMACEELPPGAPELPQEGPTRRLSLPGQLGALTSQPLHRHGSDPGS
Summary of the method: (§2)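 HEK-293 cells stably transfected with hERG (Kv11.1), whole-cell automated planar patch clamp. External solution 4 mM KCl, pH 7.4; internal KCl/KF/EGTA, pH 7.2. Protocol: 100 ms −40 mV reference step, 3 s at 20 mV, then 1 s at −40 mV for the outward tail current. After control, 3, 10, 30 μM cumulative, ~3 min each; amitriptyline 10 μM reference, then wash-out; two or three cells; DMSO ≤0.3% final.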

hERG (KCNH2) [4] = biological target: T2, hERG (KCNH2); assay: Inhibition of human ERG expressed in HEK293 cells assessed as decrease in channel current at 10 uM after 3 mins at -80 mV holding potential by automated patch-clamp electrophysiology assay; details: HEK293 cells that express hERG; summary of the method: as §2
hERG (KCNH2) [5] = biological target: T2, hERG (KCNH2); assay: Inhibition of human ERG expressed in HEK293 cells assessed as decrease in channel current at 30 uM after 3 mins at -80 mV holding potential by automated patch-clamp electrophysiology assay; details: HEK293 cells that express hERG; summary of the method: as §2

| Compound | inhibition [1] [%] | inhibition [2] [%] | inhibition at 0.05 h, 3 µM (hERG (KCNH2) [3]) [%] | inhibition at 0.05 h, 10 µM (hERG (KCNH2) [4]) [%] | inhibition at 0.05 h, 30 µM (hERG (KCNH2) [5]) [%] |
| --- | --- | --- | --- | --- | --- |
| CCC(=O)O[C@@H]1[C@@H]2[C@@H](OC(C)=O)[C@@]34CO[C@@](C)([C@H](OC(C)=O)[C@@]2(OC(C)=O)C[C@]1(C)OC(=O)c1cccnc1)[C@@H]3[C@@H]1[C@@H](C[C@]1(C)OC(C)=O)[C@@H](OC(=O)C(C)C)C4=O | 35 | 65 | 11 | 22 | 42 |
| CCC(C)C(=O)O[C@H]1C(=O)[C@@]23CO[C@@](C)([C@H](OC(C)=O)[C@@]4(OC(C)=O)C[C@](C)(O)[C@H](OC(=O)C(C)C)[C@@H]4[C@H]2OC(C)=O)[C@@H]3[C@@H]2[C@H]1C[C@]2(C)OC(C)=O (stereo not given in full) | 14 | 26 | 12 | 22 | 32 |
| CCC(=O)O[C@@H]1[C@@H]2[C@@H](OC(C)=O)[C@@]34CO[C@@](C)([C@H](OC(C)=O)[C@@]2(OC(C)=O)C[C@]1(C)O)[C@@H]3[C@@H]1[C@@H](C[C@]1(C)OC(C)=O)[C@@H](OC(=O)C(C)CC)C4=O (stereo not given in full) | 11 | 24 | 8 | 20 | 33 |
| CCC(C)C(=O)O[C@H]1C(=O)[C@@]23CO[C@@](C)([C@H](OC(C)=O)[C@@]4(OC(C)=O)C[C@](C)(OC(=O)c5cccnc5)[C@H](OC(=O)C(C)C)[C@@H]4[C@H]2OC(C)=O)[C@@H]3[C@@H]2[C@H]1C[C@]2(C)OC(C)=O (stereo not given in full) | 23 | 69 | 20 | 54 | 82 |
| CCCCCC(=O)O[C@@H]1[C@@H]2[C@@H](O)[C@]34CC[C@H]5[C@@H]([C@H]3[C@@](C)(OC4)[C@H](OC(C)=O)[C@@]2(O)C[C@@H]1C)C5(C)C | 30 | 69 | 19 | 40 | 55 |
| CC(=O)O[C@@H]1[C@H]2[C@@H](OC(=O)C(C)C)[C@@](C)(OC(=O)c3ccccc3)C[C@]2(OC(C)=O)[C@@H](OC(C)=O)[C@]2(C)OC[C@]13C(=O)[C@H](OC(=O)C(C)C)[C@@H]1C[C@](C)(OC(C)=O)[C@@H]1[C@@H]23 | 33 | 77 | 14 | 24 | 53 |
| CCC(C)C(=O)O[C@H]1C(=O)[C@@]23CO[C@@](C)([C@H](OC(C)=O)[C@@]4(OC(C)=O)C[C@](C)(OC(=O)c5ccccc5)[C@H](OC(=O)C(C)C)[C@@H]4[C@H]2OC(C)=O)[C@@H]3[C@@H]2[C@H]1C[C@]2(C)OC(C)=O (stereo not given in full) | 26 | 70 | 14 | 30 | 40 |
| CC(=O)O[C@@H]1[C@H]2[C@@H](OC(=O)C(C)C)[C@@](C)(OC(=O)c3cccnc3)C[C@]2(OC(C)=O)[C@@H](OC(C)=O)[C@]2(C)OC[C@]13C(=O)[C@H](OC(=O)C(C)C)[C@@H]1C[C@](C)(OC(C)=O)[C@@H]1[C@@H]23 | 8 | 57 | 8 | 19 | 30 |
| CCC(=O)O[C@@H]1[C@@H]2[C@@H](OC(C)=O)[C@@]34CO[C@@](C)([C@H](OC(C)=O)[C@@]2(OC(C)=O)C[C@H]1C)[C@@H]3[C@@H]1[C@@H](C[C@]1(C)OC(C)=O)[C@@H](OC(=O)C(C)C)C4=O | 30 | 70 | 0 | 23 | 33 |

More lines, main results first:

| inhibition [1] [%] | inhibition [2] [%] | Compound | inhibition at 0.05 h, 3 µM (hERG (KCNH2) [3]) [%] | inhibition at 0.05 h, 10 µM (hERG (KCNH2) [4]) [%] | inhibition at 0.05 h, 30 µM (hERG (KCNH2) [5]) [%] |
| --- | --- | --- | --- | --- | --- |
| 28 | 48 | CC(=O)O[C@@H]1C[C@H]2[C@@H]([C@@H]3[C@]1(COC(=O)c1cccnc1)[C@H](OC(=O)c1ccccc1)[C@H]1[C@@H](OC(=O)C(C)C)[C@@H](C)C[C@]1(O)C(=O)[C@@]3(C)OC(C)=O)C2(C)C | 14 | 29 | 53 |
| 19 | 54 | CCC(=O)O[C@@H]1[C@@H]2[C@@H](OC(C)=O)[C@@]34CO[C@@](C)([C@H](OC(C)=O)[C@@]2(O)C[C@@H]1C)[C@@H]3[C@@H]1[C@@H](C[C@]1(C)OC(C)=O)[C@@H](OC(=O)c1ccccc1)C4=O | 12 | 21 | 45 |
| 18 | 37 | CC(=O)OC1O[C@@]2(C)[C@H](OC(=O)c3ccccc3)[C@@]3(OC(C)=O)C[C@H](C)[C@H](OC(=O)C(C)C)[C@@H]3[C@@H](OC(C)=O)[C@@]13[C@H](OC(=O)c1cccnc1)C[C@H]1[C@@H]([C@@H]23)C1(C)C (stereo not given in full) | 48 | 68 | 78 |
| 20 | 64 | CCC(=O)O[C@@H]1[C@@H]2[C@@H](OC(C)=O)[C@@]34CO[C@@](C)([C@H](OC(C)=O)[C@@]2(OC(C)=O)C[C@]1(C)OC(=O)c1ccccc1)[C@@H]3[C@@H]1[C@@H](C[C@]1(C)OC(C)=O)[C@@H](OC(=O)C(C)CC)C4=O (stereo not given in full) | 16 | 31 | 52 |
| 21 | 47 | CCC(=O)O[C@@H]1[C@@H]2[C@@H](OC(=O)c3ccccc3)[C@@]3(COC(=O)C(C)C)[C@H]4[C@H](C=C[C@H]3OC(C)=O)C(C)(C)O[C@]4(C)C(=O)[C@@]2(OC(C)=O)C[C@@H]1C | 11 | 24 | 40 |
| 26 | 61 | CC(=O)OC[C@@]12[C@H](OC(=O)c3ccccc3)[C@H]3[C@@H](OC(=O)C(C)C)[C@@H](C)C[C@]3(OC(C)=O)C(=O)[C@@]3(C)OC(C)(C)[C@@H](C=C[C@H]1OC(C)=O)[C@H]23 | 13 | 24 | 43 |
| 21 | 54 | CC(=O)O[C@@H]1C=C[C@H]2[C@@H]3[C@]1(COC(=O)C(C)C)[C@H](OC(=O)c1ccccc1)[C@H]1[C@@H](OC(=O)C(C)C)[C@@H](C)C[C@]1(O)C(=O)[C@@]3(C)OC2(C)C | 20 | 33 | 46 |
